ED50, Activity and LD50 data for nine compounds are collected here from ChEMBL document CHEMBL3227998, “Synthesis and pharmacological activity of 2,3,4,5,-tetrahydro-1,5-methano-1H-3-benzazepines” (J Med Chem, 1979).

The subject of data set [1] is Mus musculus. Description: Analgesic activity in sc dosed mouse by eddy's hot-plate method. The class given is functional. The gist of the method:
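Mice were given aqueous solutions of the oxalate salts subcutaneously. Antinociception was read by the Eddy hot-plate method, and analgesic potency was expressed as ED50 in mg/kg.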

The subject of data set [2] is Mus musculus. Description: Inhibition of morphine-induced response in mouse at 1 mg/kg, sc by tail-flick antagonist assay. Particulars: route subcutaneous. The class given is functional. Also noted: scale not given: the % may be the effect or the level left.
Data set [3] deals with Mus musculus. Description: (§1) Toxicity in sc dosed mouse. The class given is organism-based. Particulars: in vivo.
Data set [4] deals with Mus musculus. Description: Inhibition of morphine-induced response in mouse at 3 mg/kg, sc by tail-flick antagonist assay. The class given is functional. Also noted: scale not given: the % may be the effect or the level left. Particulars: route subcutaneous.
Data set [5] can be described thus: as §1. The format is organism-based. Particulars: in vivo.
In data set [6] the test system is Mus musculus. Description: Inhibition of morphine-induced response in mouse at 0.3 mg/kg, sc by tail-flick antagonist assay. The format is functional. Further details: scale not given: the % may be the effect or the level left. The following applies: route subcutaneous.

Calls of active or inactive are those of the source. The rule behind the calls is not given here.

Regarding `COc1ccc2c3c1O[C@H]1[C@@H](O)C=C[C@H]4[C@@H](C2)N(C)CC[C@@]341` [CODEINE], in the data set with Mus musculus [1], the ED50 (commonly the dose that gives a 50% effect, or the effect in half of the subjects) was 5.8 mg/kg.

In the case of `CCCN1CC2CC(C1)c1ccccc12.O=C(O)C(=O)O`, the Activity in the data set on Mus musculus [2] is 47%; in the data set with Mus musculus [3], “Toxic”. Besides, in the data set with Mus musculus [1], the outcome was inactive.

Turning to `CC(C)=CCN1CC2CC(C1)c1ccccc12.O=C(O)C(=O)O`, the result in the data set with Mus musculus [1] was inactive. Besides, in the data set on Mus musculus [3], the Activity entry is “Toxic”.

`c1ccc2c(c1)C1CCNCC2C1` (stereo not drawn): the 50% effect level in the data set on Mus musculus [1] (ED50) was put at a dose of 4.9 mg/kg.

As for `C=CCN1CC2CC(C1)c1ccccc12.O=C(O)C(=O)O`, the ED50 in the data set on Mus musculus [1] came to 15.6 mg/kg. This compound also registered an Activity in the data set on Mus musculus [4] of 56%. For the same compound, in data set [5], the LD50 (in general, the dose expected to kill half of the subjects tested) was 47 mg/kg.

On to `CN1CC2CC(C1)c1ccccc12.O=C(O)C(=O)O`, for which the outcome with Mus musculus [1] was inactive. The Activity entry in the data set on Mus musculus [3] is recorded as “Toxic”.

In the case of `O=C(O)C(=O)O.c1ccc(CCN2CC3CC(C2)c2ccccc23)cc1`, the result with Mus musculus [1] was inactive. Besides, the Activity result with Mus musculus [3] is on record as “Non-toxic”.

As for `O=C(O)C(=O)O.c1ccc2c(c1)C1CC2CN(CC2CC2)C1`, the values for the Activity in the data set with Mus musculus [6] and with Mus musculus [3] were 58% and “Toxic”, respectively. In the data set on Mus musculus [1], the result was inactive.

For the compound `c1ccc2c(c1)CC1CC2CCN1` (stereo not drawn), the ED50 in the data set with Mus musculus [1] turned out to be 10.2 mg/kg.
